ChEMBL document CHEMBL1143422, “In vitro selection and characterization of human immunodeficiency virus type 2 with decreased susceptibility to lopinavir” (Antimicrob Agents Chemother, 2007)

System: Human immunodeficiency virus 2
Experiment: Antiviral activity against HIV2 MS infected in human MT4 cells assessed as reduction in virus-induced cytopathic effect after 5 days by MTT assay
Assay type: functional, organism-based
Conditions: Human immunodeficiency virus 2, MT4, 120 h
How it was run: (§1)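 MT4 cells were infected 1 h with 50–100 pg RNA virus, washed twice, and exposed in triplicate to half-log PI dilutions (DMSO 1% final) for 5 days at 37°C. Cell viability was read by MTT: 4 h, SDS/HCl lysis overnight, OD at 570/650 nm. Cytopathic-effect reduction was scaled between infected and uninfected controls. EC50 by nonlinear regression, mean of three experiments.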

| Compound | EC50 [nM] |
| --- | --- |
| CC(C)(C)NC(=O)[C@@H]1CN(Cc2cccnc2)CCN1C[C@@H](O)C[C@@H](Cc1ccccc1)C(=O)N[C@H]1c2ccccc2C[C@H]1O.O [INDINAVIR] | 22 |

System: Human immunodeficiency virus 2
Experiment: Antiviral activity against HIV2 CBL-23 infected in human PBMC assessed as inhibition of virus production after 5 days by Lenti-RT activity assay
Assay type: functional, organism-based
Conditions: Human immunodeficiency virus 2, CBL-23, 120 h
How it was run: (§2)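 PBMCs were stimulated with PHA (5 μg/ml) for 3 days, then kept in 20% FBS medium with IL-2 (50 U/ml). Cells were infected 1 h with 50–100 pg RNA virus, washed twice, and given half-log PI dilutions (DMSO 1% final) in triplicate. After 5 days at 37°C, supernatant RT was read versus infected control. EC50 by nonlinear regression, mean of three experiments.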

| Compound | EC50 [nM] |
| --- | --- |
| CC(C)(C)NC(=O)[C@@H]1CN(Cc2cccnc2)CCN1C[C@@H](O)C[C@@H](Cc1ccccc1)C(=O)N[C@H]1c2ccccc2C[C@H]1O.O [INDINAVIR] | 33 |

System: Human immunodeficiency virus 2
Experiment: Antiviral activity against HIV2 CDC310319 isolate infected in human PBMC assessed as inhibition of virus production after 5 days by Lenti-RT activity assay
Assay type: functional, organism-based
Conditions: Human immunodeficiency virus 2, 120 h
How it was run: as §2

| Compound | EC50 [nM] |
| --- | --- |
| CC(C)(C)NC(=O)[C@@H]1CN(Cc2cccnc2)CCN1C[C@@H](O)C[C@@H](Cc1ccccc1)C(=O)N[C@H]1c2ccccc2C[C@H]1O.O [INDINAVIR] | 108 |

System: not listed separately
Experiment: Ratio of EC50 for HIV2 MS to EC50 for HIV1 NL4-3 infected in human MT4 cells
Assay type: functional
Conditions: not given

| Compound | Ratio EC50 |
| --- | --- |
| CC(C)(C)NC(=O)[C@@H]1CN(Cc2cccnc2)CCN1C[C@@H](O)C[C@@H](Cc1ccccc1)C(=O)N[C@H]1c2ccccc2C[C@H]1O.O [INDINAVIR] | 0.5 |

System: not listed separately
Experiment: Ratio of EC50 for HIV2 CBL-23 infected in human PBMC to EC50 for HIV1 NL4-3 infected in human MT4 cells
Assay type: functional
Conditions: not given

| Compound | Ratio EC50 |
| --- | --- |
| CC(C)(C)NC(=O)[C@@H]1CN(Cc2cccnc2)CCN1C[C@@H](O)C[C@@H](Cc1ccccc1)C(=O)N[C@H]1c2ccccc2C[C@H]1O.O [INDINAVIR] | 0.8 |

System: not listed separately
Experiment: Ratio of EC50 for HIV2 CDC310319 infected in human PBMC to EC50 for HIV1 NL4-3 infected in human MT4 cells
Assay type: functional
Conditions: not given

| Compound | Ratio EC50 |
| --- | --- |
| CC(C)(C)NC(=O)[C@@H]1CN(Cc2cccnc2)CCN1C[C@@H](O)C[C@@H](Cc1ccccc1)C(=O)N[C@H]1c2ccccc2C[C@H]1O.O [INDINAVIR] | 2.6 |

System: Human immunodeficiency virus 2
Experiment: Antiviral activity against wild type HIV2 ROD infected in human CEM cells assessed as inhibition of virus production after 7 days by Lenti-RT activity assay
Assay type: functional, organism-based
Conditions: Human immunodeficiency virus 2, ROD, CCRF-CEM, 168 h

| Compound | EC50 [nM] |
| --- | --- |
| CC(C)(C)NC(=O)[C@@H]1CN(Cc2cccnc2)CCN1C[C@@H](O)C[C@@H](Cc1ccccc1)C(=O)N[C@H]1c2ccccc2C[C@H]1O.O [INDINAVIR] | 65 |

System: Human immunodeficiency virus 2
Experiment: Antiviral activity against HIV2 ROD with protease G17N mutation infected in human CEM cells assessed as inhibition of virus production after 7 days by Lenti-RT activity assay
Assay type: functional, organism-based
Conditions: Human immunodeficiency virus 2, ROD, CCRF-CEM, 168 h
How it was run: (§3)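 Protease mutant clones of HIV-2ROD came from site-directed mutagenesis of pSL-3, with stocks made by 293T transfection. CEM174 cells were infected with 100 pg RT of virus for 2 h at 37°C, washed, and seeded at 2 × 10^5 cells/ml. PI was added as 1:4 serial dilutions, 1% DMSO final, and incubated 7 days. Supernatant RT was read, in triplicate. EC50 came from nonlinear regression, and fold-change is mutant EC50 divided by HIV-2ROD EC50.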

| Compound | EC50 [nM] |
| --- | --- |
| CC(C)(C)NC(=O)[C@@H]1CN(Cc2cccnc2)CCN1C[C@@H](O)C[C@@H](Cc1ccccc1)C(=O)N[C@H]1c2ccccc2C[C@H]1O.O [INDINAVIR] | 52 |

System: Human immunodeficiency virus 2
Experiment: Antiviral activity against HIV2 ROD with protease V47A mutation infected in human CEM cells assessed as inhibition of virus production after 7 days by Lenti-RT activity assay
Assay type: functional, organism-based
Conditions: Human immunodeficiency virus 2, ROD, CCRF-CEM, 168 h
How it was run: as §3

| Compound | EC50 [nM] |
| --- | --- |
| CC(C)(C)NC(=O)[C@@H]1CN(Cc2cccnc2)CCN1C[C@@H](O)C[C@@H](Cc1ccccc1)C(=O)N[C@H]1c2ccccc2C[C@H]1O.O [INDINAVIR] | 34 |

System: Human immunodeficiency virus 2
Experiment: Antiviral activity against HIV2 ROD with protease G17N/V47A mutation infected in human CEM cells assessed as inhibition of virus production after 7 days by Lenti-RT activity assay
Assay type: functional, organism-based
Conditions: Human immunodeficiency virus 2, ROD, CCRF-CEM, 168 h
How it was run: as §3

| Compound | EC50 [nM] |
| --- | --- |
| CC(C)(C)NC(=O)[C@@H]1CN(Cc2cccnc2)CCN1C[C@@H](O)C[C@@H](Cc1ccccc1)C(=O)N[C@H]1c2ccccc2C[C@H]1O.O [INDINAVIR] | 24 |

System: Human immunodeficiency virus 2
Experiment: Ratio of EC50 for HIV2 ROD with protease G17N mutation to EC50 for wild type HIV2 ROD
Assay type: functional
Conditions: not given
How it was run: as §3

| Compound | Ratio EC50 |
| --- | --- |
| CC(C)(C)NC(=O)[C@@H]1CN(Cc2cccnc2)CCN1C[C@@H](O)C[C@@H](Cc1ccccc1)C(=O)N[C@H]1c2ccccc2C[C@H]1O.O [INDINAVIR] | 0.8 |

System: Human immunodeficiency virus 2
Experiment: Ratio of EC50 for HIV2 ROD with protease V47A mutation to EC50 for wild type HIV2 ROD
Assay type: functional
Conditions: not given
How it was run: as §3

| Compound | Ratio EC50 |
| --- | --- |
| CC(C)(C)NC(=O)[C@@H]1CN(Cc2cccnc2)CCN1C[C@@H](O)C[C@@H](Cc1ccccc1)C(=O)N[C@H]1c2ccccc2C[C@H]1O.O [INDINAVIR] | 0.5 |

System: Human immunodeficiency virus 2
Experiment: Ratio of EC50 for HIV2 ROD with protease G17N/V47A mutation to EC50 for wild type HIV2 ROD
Assay type: functional
Conditions: not given
How it was run: as §3

| Compound | Ratio EC50 |
| --- | --- |
| CC(C)(C)NC(=O)[C@@H]1CN(Cc2cccnc2)CCN1C[C@@H](O)C[C@@H](Cc1ccccc1)C(=O)N[C@H]1c2ccccc2C[C@H]1O.O [INDINAVIR] | 0.5 |

System: Human immunodeficiency virus 1
Experiment: Antiviral activity against HIV1 NL4-3 infected in human MT4 cells assessed as reduction in virus-induced cytopathic effect after 5 days by MTT assay
Assay type: functional, organism-based
Conditions: Human immunodeficiency virus 1, NL4-3, MT4, 120 h
How it was run: as §1

| Compound | EC50 [nM] |
| --- | --- |
| CC(C)(C)NC(=O)[C@@H]1CN(Cc2cccnc2)CCN1C[C@@H](O)C[C@@H](Cc1ccccc1)C(=O)N[C@H]1c2ccccc2C[C@H]1O.O [INDINAVIR] | 38 |
